Calls of active or inactive are those of the source. The calls are words filed in the database; no cut-off is given here.
Key:
NCI/ADR-RES [1] = assay: Antitumor activity against human NCI/ADR-RES cells xenografted in athymic nude mouse assessed as reduction in tumor growth at 20 ug administered intratumorally on day 0, 3, 6, 10 and 14 measured on day 12 to 14 post dose; format: functional, cell-based
How it was run: (§1)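 NCI/ADR-RES tumor fragments implanted s.c. in the flanks of female athymic nude mice. Randomized at a mean tumor volume of 250 mm3 (range 100−465). Dosing was 20 μg in 200 μL of 10% EtOH/PBS by intratumoral injection on days 0, 3, 6, 10 and 14; vehicle and paclitaxel groups ran alongside. Caliper volume = L×W×H. Mice were euthanized at 1500 mm3. Two-way ANOVA with Tukey post hoc.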

NCI/ADR-RES [2] = assay: Antitumor activity against human NCI/ADR-RES cells xenografted in athymic nude mouse administered via ip; format: functional, cell-based
HeLa [3] = assay: Antiproliferative activity against human HeLa cells after 48 hrs by sulforhodamine B assay; format: functional, cell-based
How it was run: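 HeLa cells (STR-validated) grown in BME with 10% FBS and gentamycin, seeded 2500/well, left to adhere overnight, then exposed to compounds for 48 h. Cell density read by sulforhodamine B staining. IC50 is the concentration giving 50% inhibition of cell density versus vehicle, fitted by nonlinear regression. Mean of 3 or 4 experiments, each in triplicate, ±SD.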

HeLa [4] = assay: Induction of microtubule stabilization in human HeLa cells assessed as formation of multiple aberrant mitotic spindle at 5 times IC50 after 18 hrs by indirect immunofluorescence assay; format: cell-based
How it was run: (§2)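 HeLa cells treated for 18 h at 5-fold each compound's own antiproliferative IC50, with EtOH as vehicle control. Mitotic and interphase microtubules stained by indirect immunofluorescence with a β-tubulin antibody and viewed by fluorescence microscopy.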

[5] = Toxicity in ip dosed athymic nude mouse harboring tumor; format: organism-based; conditions: in vivo
How it was run: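 Dose tolerance was assessed in tumor-bearing mice carrying drug-sensitive or drug-resistant xenografts, with compound given by ip injection. A cumulative maximal tolerated dose was determined.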

Sus scrofa [6] = species: Sus scrofa; assay: Induction of porcine brain tubulin polymerization at 5 uM by turbidimetric method
How it was run: (§3)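 Compound or vehicle (1% EtOH) added; samples prepared on ice, then warmed to 37 °C to start polymerization. Rate and extent followed turbidimetrically at 340 nm.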

HeLa [7] = assay: Induction of microtubule stabilization in human HeLa cells assessed as bundling of interphase microtubule at 5 times IC50 after 18 hrs by indirect immunofluorescence assay; format: cell-based; how it was run: as §2
NCI/ADR-RES [8] = assay: Antitumor activity against human NCI/ADR-RES cells xenografted in athymic nude mouse assessed as reduction in tumor growth at 20 ug administered intratumorally on day day 0, 3, 6, 10 and 14 measured on day 0 post dose; format: functional, cell-based; how it was run: as §1
NCI/ADR-RES [9] = assay: Antitumor activity against human NCI/ADR-RES cells xenografted in athymic nude mouse assessed as time required to show half of the tumors to reach tumor volume <1500 mm3 at 20 ug administered intratumorally on day 0, 3, 6, 10 and 14 measured after 5 days; format: functional; how it was run: as §1
Mus musculus [10] = assay: Toxicity in athymic nude mouse xenografted with human NCI/ADR-RES cells assessed as adverse effect at 20 ug administered intratumorally on day 0, 3, 6, 10 and 14 measured on day 12; format: organism-based; conditions: in vivo, other; how it was run: as §1
NCI/ADR-RES [11] = assay: Antitumor activity against human NCI/ADR-RES cells xenografted in athymic nude mouse assessed as reduction in tumor growth at 20 ug administered intratumorally on day 0, 3, 6, 10 and 14 measured on day 12; format: functional, cell-based; how it was run: as §1
NCI/ADR-RES [12] = assay: Antitumor activity against human NCI/ADR-RES cells xenografted in athymic nude mouse assessed as reduction in tumor growth at 40 ug administered intratumorally on day 0, 3, 6, 10 and 14 measured up to 14 days during compound dosing; format: functional, cell-based
How it was run: (§4)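 NCI/ADR-RES tumor fragments implanted s.c. in flanks of female athymic nude mice. At about 250 mm3 (100−465 mm3), mice were grouped (n = 7−9). Tumors were injected directly with 200 μL on days 0, 3, 6, 10 and 14: 20 μg in 10% EtOH/PBS, paclitaxel 40 μg in 1% Cremophor/EtOH in PBS, or vehicle. Volume = length × width × height by calipers.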

NCI/ADR-RES [13] = assay: Antitumor activity against human NCI/ADR-RES cells xenografted in athymic nude mouse assessed as reduction in tumor growth at 40 ug administered intratumorally on day 0, 3, 6, 10 and 14 measured on day 12 to 14 post dose; format: functional, cell-based; how it was run: as §4
NCI/ADR-RES [14] = assay: Antitumor activity against human NCI/ADR-RES cells xenografted in athymic nude mouse assessed as reduction in tumor growth at 40 ug administered intratumorally on day day 0, 3, 6, 10 and 14 measured on day 0 post dose; format: functional, cell-based; how it was run: as §4
NCI/ADR-RES [15] = assay: Antitumor activity against human NCI/ADR-RES cells xenografted in athymic nude mouse assessed as delay in tumor growth at 20 ug administered intratumorally on day 0, 3, 6, 10 and 14 measured up to 54 days starting from 5 days post last dose; format: functional, cell-based; how it was run: as §4
NCI/ADR-RES [16] = assay: Antitumor activity against human NCI/ADR-RES cells xenografted in athymic nude mouse assessed as tumor volume at 20 ug administered intratumorally on day 0, 3, 6, 10 and 14 measured up to 45 days starting from 5 days post last dose; format: functional; how it was run: as §4
Mus musculus [17] = assay: Toxicity in athymic nude mouse xenografted with human NCI/ADR-RES cells assessed as weight loss at 20 ug administered intratumorally on day 0, 3, 6, 10 and 14 measured on day 10; format: organism-based; conditions: in vivo, other; how it was run: as §1
NCI/ADR-RES [18] = assay: Antitumor activity against human NCI/ADR-RES cells xenografted in athymic nude mouse assessed as reduction in tumor growth at 20 ug administered intratumorally on day 0, 3, 6, 10 and 14 measured on day 10 post dose; format: functional, cell-based; how it was run: as §4
Sus scrofa [19] = species: Sus scrofa; assay: Induction of porcine brain tubulin polymerization at 5 to 20 uM by turbidimetric method; how it was run: as §3

| Compound | Activity (NCI/ADR-RES [2]) | IC50 (HeLa [3]) | Activity (HeLa [4]) | MTD [5] | Activity (Sus scrofa [6]) | Activity (HeLa [7]) | other results |
| --- | --- | --- | --- | --- | --- | --- | --- |
| CC(=O)O[C@H]1[C@H]2[C@H]([C@@H]3[C@@H](O)[C@@H]4[C@H]([C@H](C)[C@H]5O[C@]56OC(=O)[C@@](C)(O)[C@]46C)[C@@]3(C)[C@H]1OC(C)=O)[C@@H](OC(=O)CC(C)C)C(=O)[C@H]1C[C@@H]3O[C@@H]3[C@H](OC(C)=O)[C@]21C | inactive | 2.4 nM | Active | < 10 mg/kg | Active | Active | Activity (NCI/ADR-RES [1]): Active; Activity (NCI/ADR-RES [8]): Active; Time (NCI/ADR-RES [9]): 38 days; Activity (Mus musculus [10]): Non-Toxic; Activity (NCI/ADR-RES [11]): Active |
| CC(=O)O[C@H]1C(=O)[C@@]2(C)[C@H]([C@H](OC(=O)c3ccccc3)[C@]3(O)C[C@H](OC(=O)[C@H](O)[C@@H](NC(=O)c4ccccc4)c4ccccc4)C(C)=C1C3(C)C)[C@]1(OC(C)=O)CO[C@@H]1C[C@@H]2O | – | – | – | – | – | – | Activity (NCI/ADR-RES [12]): inactive; Activity (NCI/ADR-RES [13]): Active; Activity (NCI/ADR-RES [14]): inactive |
| CC(=O)O[C@H]1[C@H]2[C@H]([C@@H]3[C@@H](OC(=O)C(C)C)[C@@H]4[C@H]([C@H](C)[C@H]5O[C@]56OC(=O)[C@@](C)(O)[C@]46C)[C@@]3(C)[C@H]1OC(C)=O)[C@@H](O)C(=O)[C@H]1C[C@@H]3O[C@@H]3[C@H](OC(C)=O)[C@]21C | – | 10.6 nM | Active | < 10 mg/kg | Active | Active | – |
| CC(=O)O[C@H]1[C@H]2[C@H]([C@@H]3[C@@H](OC(=O)C(C)(C)C)[C@@H]4[C@H]([C@H](C)[C@H]5O[C@]56OC(=O)[C@@](C)(O)[C@]46C)[C@@]3(C)[C@H]1OC(C)=O)[C@@H](O)C(=O)[C@H]1C[C@@H]3O[C@@H]3[C@H](OC(C)=O)[C@]21C | – | 4.2 nM | Active | < 10 mg/kg | – | Active | – |
| CC(=O)O[C@H]1[C@H]2[C@H]([C@@H]3[C@@H](OC(=O)C4CC4)[C@@H]4[C@H]([C@H](C)[C@H]5O[C@]56OC(=O)[C@@](C)(O)[C@]46C)[C@@]3(C)[C@H]1OC(C)=O)[C@@H](O)C(=O)[C@H]1C[C@@H]3O[C@@H]3[C@H](OC(C)=O)[C@]21C | – | 27.5 nM | Active | < 10 mg/kg | Active | Active | – |
| CC(=O)O[C@@H]1[C@H]2[C@H]3[C@H]([C@H](OC(C)=O)[C@H](OC(C)=O)[C@]2(C)[C@H]2[C@H](C)[C@H]4O[C@]45OC(=O)[C@@](C)(O)[C@]5(C)[C@H]12)[C@]1(C)[C@H](C[C@@H]2O[C@@H]2[C@@H]1OC(C)=O)C(=O)[C@@H]3O | Active | 23 nM | – | – | – | – | – |
| CC(=O)O[C@H]1[C@H]2[C@H]([C@@H]3[C@@H](OC(=O)CC(C)C)[C@@H]4[C@H]([C@H](C)[C@H]5O[C@]56OC(=O)[C@@](C)(O)[C@]46C)[C@@]3(C)[C@H]1OC(C)=O)[C@@H](O)C(=O)[C@H]1C[C@@H]3O[C@@H]3[C@H](OC(C)=O)[C@]21C | inactive | 2.7 nM | Active | < 10 mg/kg | Active | Active | Activity (NCI/ADR-RES [1]): Active; Activity (NCI/ADR-RES [15]): Active; Activity (NCI/ADR-RES [16]): <1500 mm3; Activity (NCI/ADR-RES [8]): Active; Activity (Mus musculus [17]): Non-Toxic; Activity (NCI/ADR-RES [18]): Active |
| CC(=O)O[C@H]1[C@H]2[C@H]([C@@H]3[C@@H](O)[C@@H]4[C@H]([C@H](C)[C@H]5O[C@]56OC(=O)[C@@](C)(O)[C@]46C)[C@@]3(C)[C@H]1OC(C)=O)[C@@H](O)C(=O)[C@H]1C[C@@H]3O[C@@H]3[C@H](OC(C)=O)[C@]21C | inactive | 4.2 nM | – | – | – | – | Activity (Sus scrofa [19]): Active |

Reference: ChEMBL document CHEMBL4138275, “Taccalonolide Microtubule Stabilizers Generated Using Semisynthesis Define the Effects of Mono Acyloxy Moieties at C-7 or C-15 and Disubstitutions at C-7 and C-25” (J Nat Prod, 2018)
